Experimental data as given in ChEMBL document CHEMBL4396890, “Synthesis, Biological Evaluation, Structure-Activity Relationship, and Mechanism of Action Studies of Quinoline-Metronidazole Derivatives Against Experimental Visceral Leishmaniasis” (J Med Chem, 2019).
Calls of active or inactive are those of the source. The calls are words filed in the database; no cut-off is given here.

Experiments:
Leishmania donovani [1] = test: Induction of morphological changes in Leishmania donovani MHOM/IN/80/Dd8 promastigotes assessed as appearance of round shape parasite at 50 uM after 48 hrs by bright field microscopic analysis; type: functional, organism-based
Leishmania donovani [2] = test: Induction of apoptosis in Leishmania donovani MHOM/IN/80/Dd8 promastigotes assessed as early apoptotic cells at 50 uM measured after 24 hrs by Annexin V-FITC/propidium iodide staining based assay (reference value: 6.91%); type: functional
Leishmania donovani [3] = test: Induction of reactive oxygen species generation in Leishmania donovani MHOM/IN/80/Dd8 promastigotes at 50 uM measured after 48 hrs by H2DCFDA probe-based flow cytometry (reference value: 7%); type: functional
Leishmania donovani [4] = test: Induction of apoptosis in Leishmania donovani MHOM/IN/80/Dd8 promastigotes assessed as early apoptotic cells at 50 uM measured after 12 hrs by Annexin V-FITC/propidium iodide staining based assay (reference value: 6.91%); type: functional
Leishmania donovani [5] = test: Induction of mitochondrial membrane disruption in Leishmania donovani MHOM/IN/80/Dd8 promastigotes assessed as increase in cytochrome c release from mitochondria to cytosol at 50 uM measured after 6 to 48 hrs by immunoblot analysis; type: functional, organism-based
Outline: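 Promastigotes were treated with 50 μM compound for 6−48 h, or 0.1% DMSO for 48 h. Mitochondrial and cytosolic fractions were immunoblotted for cytochrome c, with COX-IV and β-tubulin as fraction loading controls.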

Leishmania donovani [6] = test: Induction of apoptosis in Leishmania donovani MHOM/IN/80/Dd8 promastigotes assessed as late apoptotic cells at 50 uM measured after 12 hrs by Annexin V-FITC/propidium iodide staining based assay (reference value: 0.02%); type: functional
Leishmania donovani [7] = test: Induction of mitochondrial potential loss in Leishmania donovani MHOM/IN/80/Dd8 promastigotes assessed as shift in red to green fluorescence at 50 uM after 48 hrs by JC1 dye-based flow cytometry (reference value: 7.37%); type: functional
Outline: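 Exponential-phase promastigotes were incubated with 50 μM compound for 6−48 h, or 0.1% DMSO vehicle. CCCP (50 μM) served as positive control. After JC-1 staining, the red-to-green fluorescence shift was measured by flow cytometry.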

Leishmania donovani [8] = test: Induction of nitric oxide generation in Leishmania donovani MHOM/IN/80/Dd8 promastigotes assessed as increase in fluorescence at 50 uM measured after 6 hrs by DAF-2DA dye-based flow cytometry relative to control; type: functional
Outline: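 Log-phase promastigotes exposed to 50 μM for 6–18 h, vehicle control 0.1% DMSO, then labelled with 40 μM DAF-2DA. Fluorescence (GMFC) read by flow cytometry and expressed as fold change over vehicle. At least 3 independent experiments in duplicate.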

Leishmania donovani [9] = test: Induction of plasma membrane permeabilization in Leishmania donovani MHOM/IN/80/Dd8 promastigotes assessed as non specific pore formation at MIC measured after 4 hrs by sytox green dye based flow cytometry; type: functional, organism-based

**Q.** Which Activity (Leishmania donovani [1]) does the source give for `Cc1cc(-c2ccc(OCCn3c([N+](=O)[O-])cnc3C)cc2)nc2ccccc12` here?
**A.** Its Activity is “Active”.

**Q.** And the Activity (Leishmania donovani [2])?
**A.** The Activity was 4.04%.

**Q.** What about the Activity (Leishmania donovani [3]) of the same molecule?
**A.** Its Activity is 58.2%.

**Q.** What about the Activity (Leishmania donovani [4]) of the same molecule?
**A.** Its Activity is 12.89%.

**Q.** What about the Activity (Leishmania donovani [5]) of the same molecule?
**A.** The Activity was “Active”.

**Q.** What about the Activity (Leishmania donovani [6]) of the same molecule?
**A.** Its Activity is 1.43%.

**Q.** And the Activity (Leishmania donovani [7])?
**A.** Its Activity is 68.76%.

**Q.** What about the “fold change (FC)” value (Leishmania donovani [8]) of the same molecule?
**A.** The value was 1.75.

**Q.** What about the Activity (Leishmania donovani [9]) of the same molecule?
**A.** Its Activity is “inactive”.
